In ChEMBL document CHEMBL1127371, “Acyl CoA:cholesterol acyltransferase (ACAT) inhibitors: synthesis and structure-activity relationship studies of a new series of trisubstituted imidazoles” (J Med Chem, 1994):
“And” between values parts separate entries of the source, which are not always exact repeats. Identical values can stand only once.

Key:
[1] = target: T1, Sterol O-acyltransferase 1 (Rattus norvegicus, UniProt O70536); experiment: In vitro inhibition of Acyl coenzyme A:cholesterol acyltransferase in rat hepatic microsomes; parameters: species or system Liver
T1 sequence (O70536 whole entry): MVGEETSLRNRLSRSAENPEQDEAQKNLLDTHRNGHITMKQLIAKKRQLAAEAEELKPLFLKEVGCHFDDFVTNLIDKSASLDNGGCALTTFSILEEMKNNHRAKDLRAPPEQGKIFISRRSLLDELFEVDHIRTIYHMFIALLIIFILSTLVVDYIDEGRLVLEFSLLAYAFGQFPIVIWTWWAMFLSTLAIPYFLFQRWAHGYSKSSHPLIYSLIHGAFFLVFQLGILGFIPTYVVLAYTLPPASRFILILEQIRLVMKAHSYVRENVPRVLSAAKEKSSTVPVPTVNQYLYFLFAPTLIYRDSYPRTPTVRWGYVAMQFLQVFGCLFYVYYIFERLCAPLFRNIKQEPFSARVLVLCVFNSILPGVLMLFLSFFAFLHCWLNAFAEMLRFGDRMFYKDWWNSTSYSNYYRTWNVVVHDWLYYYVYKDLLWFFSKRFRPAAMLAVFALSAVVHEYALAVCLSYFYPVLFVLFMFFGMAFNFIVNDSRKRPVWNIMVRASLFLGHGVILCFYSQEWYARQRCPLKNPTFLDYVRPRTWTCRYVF
Summary of the method: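 Rat hepatic microsomes were incubated with labelled oleoyl-CoA, and formation of labelled cholesterol oleate was measured (pmol/min/mg). Assays were run in duplicate with at least four inhibitor concentrations bracketing the IC50.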

Mesocricetus auratus [2] = species on record: Mesocricetus auratus; experiment: Evaluated for Syrian hamsters fed with 2.5% cholesterol-supplemented chow diet for 3 days
Cricetinae gen. sp. = experiment: Tested anti-hypercholesterolaemic value(AHV) is the ratio of observed reduction in serum cholesterol to difference between control and baseline levels x100 at 10 mg/kg/day dose; assay type: functional
Mesocricetus auratus [3] = species on record: Mesocricetus auratus; experiment: Evaluated for Syrian hamsters fed with 0.8% cholesterol-supplemented chow diet for 7 days
Mesocricetus auratus [4] = species on record: Mesocricetus auratus; experiment: Evaluated for Syrian hamsters fed with a 0.8% cholesterol-supplemented chow diet for 7 days
Mesocricetus auratus [5] = species on record: Mesocricetus auratus; experiment: Evaluated for Syrian hamsters fed with a 2.5% cholesterol-supplemented chow diet for 3 days

| Structure (SMILES) | IC50 [1] | other results |
| --- | --- | --- |
| CCCCCCCN(CCCCCSc1nc(-c2ccccc2)c(-c2ccccc2)[nH]1)C(=O)C(C)C | 100 nM |  |
| O=C(Nc1ccc(F)cc1F)N(CCCCCSc1nc(-c2ccccc2)c(-c2ccccc2)[nH]1)CCc1ccccc1 | 170 nM |  |
| CCCCCCCN(CCCCCSc1nc(-c2ccccc2)c(-c2ccccc2)[nH]1)C(=O)OC1CCCCC1 | 50 nM |  |
| CCCCCCCN(CCCCCSc1nc(-c2ccccc2)c(-c2ccccc2)[nH]1)C(=O)Nc1c(C(C)C)cccc1C(C)C | 230 nM |  |
| CCCCCCCN(CCCCCSc1nc(-c2ccccc2)c(-c2ccccc2)[nH]1)C(=O)Nc1ccc(F)cc1F [LECIMIBIDE] |  | Serum cholesterol (Mesocricetus auratus [2]): 205 mg %; AHV (Cricetinae gen. sp.): 59% and 61%; Serum cholesterol (Mesocricetus auratus [3]): 253 mg % |
| O=C(Nc1ccc(F)cc1F)N(CCCCCSc1nc(-c2ccccc2)c(-c2ccccc2)[nH]1)CCCCc1ccccc1 | 50 nM |  |
| CCCCCCCN(CCCCCSc1nc(-c2ccccc2)c(-c2ccccc2)[nH]1)C(=O)NC(C)C | 20 nM |  |
| CCCCCCCN(CCCCCSc1nc(-c2ccccc2)c(-c2ccccc2)[nH]1)/C(S)=N\c1c(F)cc(F)cc1F | 30 nM |  |
| CCCCCCCN(CCCCCSc1nc(-c2ccccc2)c(-c2ccccc2)[nH]1)C(N)=Nc1ccccc1 | 3160 nM |  |
| CCCCCCCN(CCCCCSc1ncc[nH]1)C(=O)Nc1ccc(F)cc1F | 2900 nM |  |
| CCCCCCCCNC(=O)N(CCCCCSc1nc(-c2ccccc2)c(-c2ccccc2)[nH]1)Cc1ccccc1 | 150 nM |  |
| CCCCCCCN(CCCCC[S+]([O-])c1nc(-c2ccccc2)c(-c2ccccc2)[nH]1)C(=O)Nc1ccc(F)cc1F (stereo not drawn) | 8 nM | AHV (Cricetinae gen. sp.): 49%; Serum cholesterol (Mesocricetus auratus [4]): 278 mg % |
| CCCCCCCN(CCCCCSc1nc(-c2ccccc2)c(-c2ccccc2)[nH]1)C(=O)c1ccccc1 | 50 nM |  |
| CCCCCCCN(CCCCCSc1ncc(-c2ccccc2)n1-c1ccccc1)C(=O)Nc1ccc(F)cc1F | 7200 nM |  |
| CCCCCCCN(CCCCCCCCSc1nc(-c2ccccc2)c(-c2ccccc2)[nH]1)C(=O)Nc1ccc(F)cc1F | 8 nM | Serum cholesterol (Mesocricetus auratus [5]): 271 mg % |
| O=C(Nc1ccc(F)cc1F)N(CCCCCSc1nc(-c2ccccc2)c(-c2ccccc2)[nH]1)Cc1ccccc1 | 200 nM |  |
| CCCCCCCN(CCCCCCc1nc(-c2ccccc2)c(-c2ccccc2)[nH]1)C(=O)Nc1ccc(F)cc1F | 280 nM |  |
| CCCCCCCN(CCCCCSc1nc(-c2ccccc2)c(-c2ccccc2)[nH]1)C(=O)Nc1ccc([N+](=O)[O-])cc1 | 80 nM | AHV (Cricetinae gen. sp.): 38%; Serum cholesterol (Mesocricetus auratus [4]): 277 mg % |
| CCCCCCCN(CCCCCSc1nc(-c2ccccc2)c(-c2ccccc2)[nH]1)C(N)=O | 910 nM |  |
| O=C(NCCCCCSc1nc(-c2ccccc2)c(-c2ccccc2)[nH]1)Nc1ccc(F)cc1F | 400 nM |  |
| CCCCCCCN(CCCCCSc1nc(-c2ccccc2)c(-c2ccccc2)[nH]1)C(=O)CCC | 30 nM | AHV (Cricetinae gen. sp.): 43%; Serum cholesterol (Mesocricetus auratus [4]): 245 mg % |
| CCCCCCCCNC(=O)N(CCCCCSc1nc(-c2ccccc2)c(-c2ccccc2)[nH]1)c1ccccc1 | 10 nM | Serum cholesterol (Mesocricetus auratus [5]): 268 mg % |
| CCCCCCCN(CCSc1nc(-c2ccccc2)c(-c2ccccc2)[nH]1)C(=O)Nc1ccc(F)cc1F | 70 nM |  |
| CCCCCCCN(CCCCCSc1nc(-c2ccccc2)c(-c2ccccc2)[nH]1)/C(S)=N\c1ccc(F)cc1F | 58 nM |  |
| CCCCCCCN(Cc1ccc(CSc2nc(-c3ccccc3)c(-c3ccccc3)[nH]2)cc1)C(=O)Nc1ccc(F)cc1F | 200 nM |  |
| CCCCCCCCNC(=O)N(CCCCCSc1nc(-c2ccccc2)c(-c2ccccc2)[nH]1)c1ccc(F)cc1F | 40 nM |  |

| Structure (SMILES) | IC50 [1] | other results |
| --- | --- | --- |
| CCCCCCCN(CCCCCSc1nc(-c2ccccc2)c(-c2ccccc2)[nH]1)C(=O)Nc1ccc(-c2ccccc2)cc1 | 70 nM |  |
| CCCCCCCN(CCCCCSc1nc(-c2ccccc2)c(-c2ccccc2)[nH]1)C(=O)Cc1ccc(F)cc1F | 25 nM |  |
| CCCCCCCN(CCCCCSc1nc(-c2ccccc2)c(-c2ccccc2)[nH]1)C(=O)OCCC | 34 nM |  |
| CCCN(CCCCCSc1nc(-c2ccccc2)c(-c2ccccc2)[nH]1)C(=O)Nc1ccc(F)cc1F | 30 nM |  |
| CCCCCCCN(CCCCCNc1nc(-c2ccccc2)c(-c2ccccc2)[nH]1)C(=O)Nc1ccc(F)cc1F | 3500 nM |  |
| CCCCCCCN(CC(C)(C)CCSc1nc(-c2ccccc2)c(-c2ccccc2)[nH]1)C(=O)Nc1ccc(F)cc1F | 70 nM |  |
| O=C(Nc1ccc(F)cc1F)N(CCCCCSc1nc(-c2ccccc2)c(-c2ccccc2)[nH]1)CCCc1ccccc1 | 30 nM |  |
| CC(C)NC(=O)N(CCCCCSc1nc(-c2ccccc2)c(-c2ccccc2)[nH]1)c1ccc(F)cc1F | 40 nM |  |
| CCCCCCCN(Cc1cccc(CSc2nc(-c3ccccc3)c(-c3ccccc3)[nH]2)c1)C(=O)Nc1ccc(F)cc1F | 30 nM |  |
| CC(C)NC(=O)N(CCCCCSc1nc(-c2ccccc2)c(-c2ccccc2)[nH]1)c1ccccc1 | 80 nM |  |
| CCCCCCCN(CCCCCSc1nc(-c2ccccc2)c(-c2ccccc2)n1C)C(=O)Nc1ccc(F)cc1F | 3600 nM |  |
| CCCCCCCN(CCCCCSc1nc(-c2ccccc2)cn1-c1ccccc1)C(=O)Nc1ccc(F)cc1F | 42000 nM |  |
| CCCCCCCN(CCCCCSc1nc(-c2ccccc2)c(-c2ccccc2)[nH]1)C(=O)NC | 40 nM |  |
| CCCCCCCN(Cc1ccccc1CSc1nc(-c2ccccc2)c(-c2ccccc2)[nH]1)C(=O)Nc1ccc(F)cc1F | 3600 nM |  |
| CCCCCCCN(CCCCCSc1nc(-c2ccccc2)c(-c2ccccc2)[nH]1)C(=O)CC1CCCCC1 | 30 nM |  |
| CCCCCCCN(CCCCCSc1nc(-c2ccccc2)c(-c2ccccc2)[nH]1)C(=O)Nc1ccccc1 | 23 nM |  |
| CCCCCCCN(CCCCCS(=O)(=O)c1nc(-c2ccccc2)c(-c2ccccc2)[nH]1)C(=O)Nc1ccc(F)cc1F | 16 nM | AHV (Cricetinae gen. sp.): 30%; Serum cholesterol (Mesocricetus auratus [4]): 318 mg % |
| CCCCCCCN(CCCCCSc1nc(-c2ccccc2)c(-c2ccccc2)[nH]1)C(=O)Nc1c(F)cc(F)cc1F | 16 nM | Serum cholesterol (Mesocricetus auratus [5]): 218 mg %; AHV (Cricetinae gen. sp.): 51% |
| CC(C)c1cccc(C(C)C)c1NC(=O)NCCCCCSc1nc(-c2ccccc2)c(-c2ccccc2)[nH]1 | 510 nM |  |
| CCCCCCCN(CCCCCSc1nc(-c2ccccc2)c(-c2ccccc2)[nH]1)C(=O)Oc1ccccc1 | 20 nM |  |
| CCCCCCCN(CCCCCSc1nc(-c2ccccc2)c(-c2ccccc2)[nH]1)C(=O)NC1CCCCC1 | 10 nM |  |
| CCCCCCCN(CCCCCSc1nc(-c2ccccc2)c(-c2ccccc2)[nH]1)C(=O)Cc1ccc(-c2ccccc2)cc1 | 160 nM |  |
| CCCCCCCN(CCCCCSc1nc(-c2ccccc2)c(-c2ccccc2)[nH]1)C(=O)c1ccc(F)cc1F | 60 nM |  |
| CCCCCCCN(CCCCCSc1nc(-c2ccccc2)c(-c2ccccc2)n1-c1ccccc1)C(=O)Nc1ccc(F)cc1F | > 50000 nM |  |
| CCCCCCCCNC(=O)N(CCCCCSc1nc(-c2ccccc2)c(-c2ccccc2)[nH]1)c1c(F)cc(F)cc1F | 20 nM |  |
| CCCCCCCN(CCCCCSc1nc(-c2ccccc2)c(-c2ccccc2)[nH]1)C(=O)NCCC | 10 nM | AHV (Cricetinae gen. sp.): 74%; Serum cholesterol (Mesocricetus auratus [4]): 199 mg % |
